Reference: ChEMBL document CHEMBL1212920, “Discovery of 6-(aminomethyl)-5-(2,4-dichlorophenyl)-7-methylimidazo[1,2-a]pyrimidine-2-carboxamides as potent, selective dipeptidyl peptidase-4 (DPP4) inhibitors” (J Med Chem, 2010)
Blank lines part the entries; values can stand above or below the compound they belong to.

How the values were obtained:
hERG (KCNH2) = hERG (KCNH2) (Homo sapiens, UniProt Q12809); experiment: Inhibition of human ERG at 10 uM
Dipeptidyl peptidase 9 = Dipeptidyl peptidase 9 (Homo sapiens, UniProt Q86TI2); experiment: Inhibition of human DPP9
Dipeptidyl peptidase 8 = Dipeptidyl peptidase 8 (Homo sapiens, UniProt Q6V1X1); experiment: Inhibition of human DPP8
[1] = Membrane permeability by PAMPA assay; assay type: ADME; conditions: read-out: permeability
Rattus norvegicus = experiment: Volume of distribution at steady state in rat at 5 umol/kg, intra arterial and 2 umol/kg, po; assay type: ADME, organism-based; conditions: in vivo
Outline: (§1)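 Rat pharmacokinetics after a 5 μmol/kg intraarterial dose and a 2 μmol/kg oral dose, with water as vehicle. Urine collected over 24 h and the fraction of dose excreted as unchanged parent measured. Terminal half-life estimated after intraarterial dosing.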

[2] = Half life in rat at 5 umol/kg, intra arterial and 2 umol/kg, po; assay type: ADME, organism-based; conditions: in vivo; outline: as §1
[3] = Clearance in iv dosed rat; assay type: ADME, organism-based; conditions: in vivo; outline: as §1
[4] = Drug excretion in rat urine at 5 umol/kg, intra arterial and 2 umol/kg, po; assay type: ADME, organism-based; conditions: read-out: Activity; outline: as §1
[5] = Oral bioavailability in rat at 2 umol/kg, po; assay type: ADME, organism-based; conditions: in vivo; outline: as §1
Mus musculus [6] = experiment: Antidiabetic activity in ob/ob mouse assessed as reduction in blood glucose level at 3 umol/kg, po administered 1 hr prior to glucose challenge by oral glucose tolerance test; assay type: functional; design: scale not given: the % may be the effect or the level left
Outline: (§2)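 Male ob/ob mice, 13-14 weeks old, fed a 10% fat diet, fasted overnight. Given vehicle (water) or inhibitor orally at -60 min, then oral glucose 2 g/kg at 0 min. Tail bleeds into EDTA tubes at -60, 0, 15, 30, 60, 90 and 120 min. Plasma glucose read by glucometer, insulin by mouse ELISA. Mean of 12-24 mice/group; one-way ANOVA with Dunnett's test.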

Mus musculus [7] = experiment: Antidiabetic activity in ob/ob mouse assessed as reduction in blood glucose level at 1 umol/kg, po administered 1 hr prior to glucose challenge by oral glucose tolerance test; assay type: functional; design: scale not given: the % may be the effect or the level left; outline: as §2
Mus musculus [8] = experiment: Antidiabetic activity in ob/ob mouse assessed as increase in insulin level at 3 umol/kg, po administered 1 hr prior to glucose challenge by oral glucose tolerance test; assay type: functional; outline: as §2
Mus musculus [9] = experiment: Antidiabetic activity in ob/ob mouse assessed as increase in insulin level at 1 umol/kg, po administered 1 hr prior to glucose challenge by oral glucose tolerance test; assay type: functional; outline: as §2
Mus musculus [10] = experiment: In vivo inhibition of DPP4 activity in ob/ob mouse plasma at 1 umol/kg, po; assay type: functional
Mus musculus [11] = experiment: In vivo inhibition of DPP4 activity in ob/ob mouse plasma at 3 umol/kg, po; assay type: functional
[12] = Cmax in rat at 5 umol/kg, intra arterial and 2 umol/kg, po after 0.6 hrs; assay type: ADME, organism-based; design: dose 5 umol/kg, route oral; conditions: in vivo; outline: as §1
[13] = AUC (0 to infinity) in rat at 5 umol/kg, intra arterial and 2 umol/kg, po; assay type: ADME, organism-based; design: dose 5 umol/kg, route oral, time infinity; conditions: plasma; outline: as §1
Canis familiaris = experiment: Volume of distribution at steady state in dog at 5 umol/kg, intra arterial and 2 umol/kg, po; assay type: ADME, organism-based, Canis lupus familiaris; conditions: in vivo
[14] = Half life in dog at 5 umol/kg, intra arterial and 2 umol/kg, po; assay type: ADME, organism-based, Canis lupus familiaris; conditions: in vivo
[15] = Clearance in iv dosed dog; assay type: ADME, organism-based, Canis lupus familiaris; conditions: in vivo
[16] = Drug excretion in dog urine at 5 umol/kg, intra arterial and 2 umol/kg, po; assay type: ADME, organism-based, Canis lupus familiaris; conditions: read-out: Activity
[17] = Oral bioavailability in dog at 2 umol/kg, po; assay type: ADME, organism-based, Canis lupus familiaris; conditions: in vivo
[18] = Permeability across human Caco-2 cells; assay type: ADME, cell-based; conditions: read-out: permeability
[19] = Cmax in ob/ob mouse at 3 mg/kg, po after 1 hr; assay type: ADME, organism-based; design: dose 3 mg/kg, route oral; conditions: in vivo

Sequence of hERG (KCNH2) (Q12809 whole entry): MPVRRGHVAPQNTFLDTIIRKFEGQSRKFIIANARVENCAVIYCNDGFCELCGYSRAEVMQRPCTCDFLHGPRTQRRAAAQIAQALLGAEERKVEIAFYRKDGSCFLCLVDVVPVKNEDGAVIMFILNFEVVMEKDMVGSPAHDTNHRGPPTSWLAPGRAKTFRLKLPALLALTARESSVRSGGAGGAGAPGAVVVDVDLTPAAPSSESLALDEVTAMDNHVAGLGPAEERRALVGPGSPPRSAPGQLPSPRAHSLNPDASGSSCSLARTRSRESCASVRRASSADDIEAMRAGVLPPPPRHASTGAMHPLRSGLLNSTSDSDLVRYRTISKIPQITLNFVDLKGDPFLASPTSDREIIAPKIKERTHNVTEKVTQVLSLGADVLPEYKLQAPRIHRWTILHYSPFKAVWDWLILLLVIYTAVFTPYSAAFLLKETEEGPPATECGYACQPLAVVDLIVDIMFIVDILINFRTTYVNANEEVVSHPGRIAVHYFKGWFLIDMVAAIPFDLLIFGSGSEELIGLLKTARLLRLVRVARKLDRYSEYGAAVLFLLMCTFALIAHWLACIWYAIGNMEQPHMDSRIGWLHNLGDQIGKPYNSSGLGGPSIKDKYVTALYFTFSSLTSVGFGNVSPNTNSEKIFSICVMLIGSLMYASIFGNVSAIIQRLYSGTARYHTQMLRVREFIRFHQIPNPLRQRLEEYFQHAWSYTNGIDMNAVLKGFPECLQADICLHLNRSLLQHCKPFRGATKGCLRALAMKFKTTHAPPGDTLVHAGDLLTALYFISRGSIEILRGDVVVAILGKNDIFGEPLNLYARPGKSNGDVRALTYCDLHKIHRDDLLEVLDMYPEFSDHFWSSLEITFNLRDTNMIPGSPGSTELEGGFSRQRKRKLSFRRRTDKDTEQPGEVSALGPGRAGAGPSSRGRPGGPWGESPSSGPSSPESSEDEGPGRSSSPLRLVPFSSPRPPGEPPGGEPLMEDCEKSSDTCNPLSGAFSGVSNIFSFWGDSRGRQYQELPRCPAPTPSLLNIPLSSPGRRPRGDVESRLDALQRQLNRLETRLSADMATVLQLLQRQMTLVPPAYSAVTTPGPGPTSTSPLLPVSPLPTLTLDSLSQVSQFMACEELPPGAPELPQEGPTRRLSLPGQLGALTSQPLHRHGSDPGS
Sequence of Dipeptidyl peptidase 9 (Q86TI2 whole entry): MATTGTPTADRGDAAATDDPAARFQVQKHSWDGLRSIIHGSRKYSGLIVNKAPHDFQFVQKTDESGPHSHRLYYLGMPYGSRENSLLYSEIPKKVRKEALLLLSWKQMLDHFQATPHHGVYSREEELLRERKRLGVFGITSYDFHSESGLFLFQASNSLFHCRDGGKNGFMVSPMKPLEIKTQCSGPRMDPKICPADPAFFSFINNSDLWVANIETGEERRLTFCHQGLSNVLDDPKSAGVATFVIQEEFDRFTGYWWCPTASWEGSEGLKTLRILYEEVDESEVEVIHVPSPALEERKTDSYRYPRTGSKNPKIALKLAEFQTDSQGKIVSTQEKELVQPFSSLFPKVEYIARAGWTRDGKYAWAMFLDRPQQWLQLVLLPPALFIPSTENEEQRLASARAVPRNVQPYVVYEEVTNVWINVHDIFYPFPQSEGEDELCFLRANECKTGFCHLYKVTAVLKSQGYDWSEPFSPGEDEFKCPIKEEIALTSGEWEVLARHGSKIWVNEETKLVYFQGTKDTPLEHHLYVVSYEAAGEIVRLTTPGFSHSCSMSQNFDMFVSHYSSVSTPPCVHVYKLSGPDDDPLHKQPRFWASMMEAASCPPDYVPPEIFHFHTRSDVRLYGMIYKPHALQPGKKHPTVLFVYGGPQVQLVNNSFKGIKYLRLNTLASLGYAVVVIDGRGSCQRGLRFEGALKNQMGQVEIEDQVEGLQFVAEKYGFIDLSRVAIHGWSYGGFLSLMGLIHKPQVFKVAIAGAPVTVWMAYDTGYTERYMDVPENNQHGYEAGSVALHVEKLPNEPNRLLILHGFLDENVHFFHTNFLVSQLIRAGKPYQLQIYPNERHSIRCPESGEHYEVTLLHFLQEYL
Sequence of Dipeptidyl peptidase 8 (Q6V1X1 whole entry): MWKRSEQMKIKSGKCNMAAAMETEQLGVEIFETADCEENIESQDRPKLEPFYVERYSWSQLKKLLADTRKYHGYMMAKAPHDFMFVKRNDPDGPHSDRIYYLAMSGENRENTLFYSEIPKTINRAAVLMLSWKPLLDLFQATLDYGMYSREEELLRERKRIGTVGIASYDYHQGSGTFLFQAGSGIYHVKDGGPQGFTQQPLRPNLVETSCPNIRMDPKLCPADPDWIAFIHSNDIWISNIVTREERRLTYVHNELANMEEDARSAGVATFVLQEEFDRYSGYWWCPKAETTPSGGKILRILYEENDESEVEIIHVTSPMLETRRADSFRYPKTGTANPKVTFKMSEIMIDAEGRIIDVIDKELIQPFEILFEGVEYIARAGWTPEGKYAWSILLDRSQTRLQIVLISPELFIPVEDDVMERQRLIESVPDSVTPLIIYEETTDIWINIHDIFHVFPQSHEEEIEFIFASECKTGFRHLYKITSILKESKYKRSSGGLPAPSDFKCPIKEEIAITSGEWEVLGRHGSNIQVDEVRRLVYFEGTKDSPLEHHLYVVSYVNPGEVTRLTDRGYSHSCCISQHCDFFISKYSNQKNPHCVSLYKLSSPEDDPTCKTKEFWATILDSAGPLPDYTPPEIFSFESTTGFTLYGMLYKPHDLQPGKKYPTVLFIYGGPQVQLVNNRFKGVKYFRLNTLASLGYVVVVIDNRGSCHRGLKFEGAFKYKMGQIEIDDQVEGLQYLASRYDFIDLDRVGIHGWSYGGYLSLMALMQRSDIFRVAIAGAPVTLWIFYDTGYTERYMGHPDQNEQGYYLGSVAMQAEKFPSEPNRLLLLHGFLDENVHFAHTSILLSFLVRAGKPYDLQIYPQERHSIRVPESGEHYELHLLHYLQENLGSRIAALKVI

Compound: CCOC(=O)c1cn2c(-c3ccc(Cl)cc3Cl)c(CN)c(C)nc2n1
inhibition at 10 µM (hERG (KCNH2)): 23%

Compound: Cc1nc2nc(C(=O)NCCN3CCCCC3)cn2c(-c2ccc(Cl)cc2Cl)c1CN
Ki (Dipeptidyl peptidase 9): > 30 µM

Compound: Cc1nc2nc(C(=O)NC3CCN(C(C)C)CC3)cn2c(-c2ccc(Cl)cc2Cl)c1CN
Ki (Dipeptidyl peptidase 8): > 10 µM
Ki (Dipeptidyl peptidase 9): > 10 µM

Compound: Cc1nc2nc(-c3ccccc3)cn2c(-c2ccc(Cl)cc2Cl)c1CN
inhibition at 10 µM (hERG (KCNH2)): 74%

Compound: CCn1nccc1NC(=O)c1cn2c(-c3ccc(Cl)cc3Cl)c(CN)c(C)nc2n1
Papp [1]: 66.9 ×10⁻⁶ cm/s
inhibition at 10 µM (hERG (KCNH2)): 31%
Vdss (Rattus norvegicus): 3.9 L/kg
half-life [2]: 2.1 h
clearance [3]: 43.2 mL/min/kg
dose excreted [4]: 4.4%
bioavailability [5]: 64%
Activity (Mus musculus [6]): 58%
Activity (Mus musculus [7]): 40%
Activity (Mus musculus [8]): 129%
Activity (Mus musculus [9]): 93%
inhibition in vivo at 1 µmol/kg (Mus musculus [10]): 62%
inhibition in vivo at 3 µmol/kg (Mus musculus [11]): 52.8%

Second part, led by results:

Papp [1]: 46.4 ×10⁻⁶ cm/s
Vdss (Rattus norvegicus): 1.3 L/kg
half-life [2]: 1.6 h
clearance [3]: 25.4 mL/min/kg
dose excreted [4]: 56%
bioavailability [5]: 54%
Cmax [12]: 324 nM
AUC(0-inf) [13]: 0.714 µM·h
Vdss (Canis familiaris): 1.5 L/kg
half-life [14]: 4.6 h
clearance [15]: 7.9 mL/min/kg
dose excreted [16]: 41%
bioavailability [17]: 76%
Compound: Cc1nc2nc(C(=O)N3CCOCC3)cn2c(-c2ccc(Cl)cc2Cl)c1CN
Activity (Mus musculus [6]): 63%
Activity (Mus musculus [7]): 66%

Papp [18]: < 1.5 ×10⁻⁶ cm/s
Cmax [19]: 45 nM
Compound: Cc1nc2nc(C(=O)N3CC[C@H](NS(C)(=O)=O)C3)cn2c(-c2ccc(Cl)cc2Cl)c1CN

Papp [1]: 51.8 ×10⁻⁶ cm/s
Compound: Cc1nc2nc(C(=O)N3CCCC3)cn2c(-c2ccc(Cl)cc2Cl)c1CN
